Assay results as given in the RNAGym collection of RNA variant scans (doi:10.1126/science.aae0568).
Fewer inactive variants are shown than the library holds.

B1: tRNA (parent)
chain: GUUCCGUUGGCGUAAUGGUAACGCGUCUCCCUCCUAAGGAGAAGACUGCGGGUUCGAGUCCCGUACGGAACG

Variants of: B1
Test: yeast fitness relative to wild type (ratio to wild type); higher = fitter; tRNA-Arg(CCU), competitive growth, 37 C, YPD
Outline: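 A pool of Saccharomyces cerevisiae strains, each with a tRNA-Arg(CCU) gene variant at the native genomic locus, was competed in YPD at 37°C for 24 hours across six parallel replicates. The variants had been chemically synthesised at a 3% per-site mutation rate over 69 sites, and gene amplicons before and after competition were read by 100-nucleotide paired-end sequencing. Darwinian fitness relative to wild type rested on changes in genotype frequencies. Genotypes required ≥ 100 starting reads, and estimates < 0.5 were set to 0.5.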
In the case of U2A G48C A65C, the yeast fitness is reported as 0.593.
In the case of U2A U54A, the yeast fitness is reported as 0.613.
With U2C A15U A37G the yeast fitness was at most 0.5.
For U2A G23A C29G A40C C55G, the yeast fitness was at most 0.5.
In the case of U2A G9C A14C C34U A65U, the yeast fitness is reported as at most 0.5.
Work on U2A U16A G56C A57G C62U yielded a yeast fitness of at most 0.5.
In the case of U2C A15C A20C A65U, the yeast fitness is reported as 0.52.
With U2A C66A the yeast fitness was 0.704.
With U2A G48A C60U A69U the yeast fitness was at most 0.5.
Work on U2A C22G G63A yielded a yeast fitness of 0.568.
Work on U2A C46G yielded a yeast fitness of 0.829.
In the case of U2A G6A C11G C49U G58C A69U, the yeast fitness is reported as at most 0.5.
In the case of U2A G17C C46G C66A A70C, the yeast fitness is reported as 0.605.
U2A U19A C27U G67A showed a yeast fitness of at most 0.5.
U2C A14G G48C showed a yeast fitness of 0.709.
Work on U2A U16C G44C G52A yielded a yeast fitness of at most 0.5.
For U2A U8A C29G C60U C62A, the yeast fitness was at most 0.5.
U2A U7G C27U G39C C60A gave a yeast fitness of at most 0.5.
In the case of U2A C60G A70U, the yeast fitness is reported as at most 0.5.
U2A C60G A70C showed a yeast fitness of 0.532.
Work on U2A U8A C33U A43U A57G yielded a yeast fitness of at most 0.5.
Work on U2A C31G G39C C49U C60G yielded a yeast fitness of at most 0.5.
Variant U2A C24A has a yeast fitness of 0.662.
In the case of U2A C46A A70C, the yeast fitness is reported as 0.705.
U2A C24G U32A U54C G56A showed a yeast fitness of at most 0.5.
For U2A G18C G23A G25C A37G A43C C55G G68A, the yeast fitness was 0.558.
U2C A14U C31U C62G showed a yeast fitness of at most 0.5.
With U2A U32C U53C the yeast fitness was at most 0.5.
Variant U2A C30U U32A C62G has a yeast fitness of at most 0.5.
For U2A C24G U32A G58C G63C, the yeast fitness was at most 0.5.
With U2A U16C G68A the yeast fitness was at most 0.5.
For U2C A14U C61G A70G, the yeast fitness was at most 0.5.
U2A C60U A65U gave a yeast fitness of at most 0.5.
U2A U64A gave a yeast fitness of 0.855.
With U2A G6A U7C G25A A36U C60A C62G the yeast fitness was at most 0.5.
With U2C A14G G17A C46U C60A the yeast fitness was at most 0.5.
For U2A G12A C30A A43U C60A G67A, the yeast fitness was at most 0.5.
U2C A15G A69C gave a yeast fitness of 0.691.
For U2C A20G C22U C24A A69G, the yeast fitness was at most 0.5.
For U2A C30U A42G C60G C62G A65G, the yeast fitness was 0.595.
Work on U2A U54A A65U yielded a yeast fitness of at most 0.5.
U2A U8G C33G G38A gave a yeast fitness of at most 0.5.
Work on U2C A20G C62U yielded a yeast fitness of 0.599.
Variant U2C A15G U19A A20U A37U A45G U47G C61G has a yeast fitness of 0.676.
U2A G50C gave a yeast fitness of 0.562.
Work on U2A G18A C22A C24G A43G C49G yielded a yeast fitness of 0.634.
In the case of U2A G9C G17A, the yeast fitness is reported as at most 0.5.
U2A C34U showed a yeast fitness of 0.743.
Work on U2A U8C C24G A43U C46U yielded a yeast fitness of at most 0.5.
With U2A G12C C29U C33G the yeast fitness was at most 0.5.
For U2C A15C C22A C31U C55A, the yeast fitness was at most 0.5.
With U2A U32C the yeast fitness was 0.954.
In the case of U2C A14G G18A U32A G44A, the yeast fitness is reported as 0.527.
In the case of U2C A20G C30U, the yeast fitness is reported as 0.576.
U2A U3A U26A A57U C62G C66U showed a yeast fitness of at most 0.5.
For U2A C27G A36G, the yeast fitness was at most 0.5.
With U2A C22U U32A A65G the yeast fitness was at most 0.5.
U2A U7C G25A A36U C62U G67A gave a yeast fitness of at most 0.5.
In the case of U2C A14G G18A G41A A69C, the yeast fitness is reported as at most 0.5.
With U2A C27A C60U A69G the yeast fitness was 0.514.
For U2A C33U, the yeast fitness was 0.636.
U2A C33A showed a yeast fitness of 0.721.
U2A G25A A40C A65C showed a yeast fitness of at most 0.5.
U2A U13A C29U U35A C60U showed a yeast fitness of at most 0.5.
U2A G10A U26A C66U gave a yeast fitness of at most 0.5.
With U2A U7C G17C C29A A45U U59C the yeast fitness was 0.902.
Work on U2A G18A C24A U28A U32C C60A yielded a yeast fitness of at most 0.5.
Variant U2A C33G G51C C66G G67A A69C has a yeast fitness of at most 0.5.
U2A G9A U19C A69C gave a yeast fitness of 0.685.
With U2A G48C G52C A57C G58A the yeast fitness was at most 0.5.
U2A U16G A70C gave a yeast fitness of 0.835.
In the case of U2A U8A G9A U13A C24A A45C, the yeast fitness is reported as at most 0.5.
U2A C31G A65U A69C gave a yeast fitness of at most 0.5.
For U2A C27A C60U U64C A69G, the yeast fitness was at most 0.5.
For U2A U32A C62G, the yeast fitness was 0.509.
U2A C31G C60G U64G gave a yeast fitness of 0.532.
With U2C A14G G18A U32A C66G the yeast fitness was at most 0.5.
Work on U2A C22U A43U yielded a yeast fitness of 0.533.
U2A G52C gave a yeast fitness of 0.65.
For U2C A15U A20U C27U C61G, the yeast fitness was at most 0.5.
U2A U8A C33U A43U A57G G67U gave a yeast fitness of at most 0.5.
In the case of U2A C31G C49U G51A G63A, the yeast fitness is reported as at most 0.5.
Variant U2A G44A C46U has a yeast fitness of 0.621.
For U2A C30G U53C A57U C60U, the yeast fitness was at most 0.5.
With U2A U13A C24A A45C the yeast fitness was at most 0.5.
Variant U2A G12C C29U G51A G56A A57G G63C has a yeast fitness of at most 0.5.
Work on U2A G9A U13A U35G A70C yielded a yeast fitness of at most 0.5.
For U2C A14G C22A C27A C29U A42C, the yeast fitness was at most 0.5.
For U2A G9A C11U A40U A42C A45G G50C C61U C66U, the yeast fitness was at most 0.5.
Work on U2A G23A C29G G58C C60U C66G yielded a yeast fitness of at most 0.5.
In the case of U2A G6A C11G C49U G58C G68U, the yeast fitness is reported as at most 0.5.
With U2C A20G C27G A37C G38C A43G C55A the yeast fitness was at most 0.5.
U2A G6A C11G C49U A65U gave a yeast fitness of at most 0.5.
U2A G17C C49U gave a yeast fitness of 0.571.
With U2A U32C C33A G51C G68A the yeast fitness was at most 0.5.
In the case of U2A U35A A45C, the yeast fitness is reported as at most 0.5.
With U2C A20C A65U the yeast fitness was 0.641.
Variant U2C A14G A57C A69U has a yeast fitness of at most 0.5.
With U2A U16G G41C the yeast fitness was 0.649.
In the case of U2A C27U C29U C62U, the yeast fitness is reported as at most 0.5.
U2A C49G gave a yeast fitness of 0.812.
U2A C49A gave a yeast fitness of 0.637.
For U2C A20G C27G A37C G38C A43G A69U, the yeast fitness was at most 0.5.
Work on U2C A14G yielded a yeast fitness of 0.863.
With U2A C29A A45U the yeast fitness was 0.542.
U2A G17C C46U showed a yeast fitness of at most 0.5.
Work on U2A C29A A45U G67C yielded a yeast fitness of at most 0.5.
Work on U2A U3G G18A A20C C49U C55U yielded a yeast fitness of at most 0.5.
In the case of U2A G58C C66U, the yeast fitness is reported as 0.702.
Work on U2A U3A A45G C49U yielded a yeast fitness of 0.609.
For U2A G6C G52A, the yeast fitness was at most 0.5.
For U2A U7G C24G C29A A43U U53A A57U A65U, the yeast fitness was at most 0.5.
In the case of U2A U16G G50C C55U C60G A69G, the yeast fitness is reported as at most 0.5.
For U2A C24U C30U C34U G52A C66G, the yeast fitness was at most 0.5.
For U2C A14G C46U, the yeast fitness was 0.669.
In the case of U2A U8A C11G U54A, the yeast fitness is reported as at most 0.5.
With U2A U26G the yeast fitness was 0.821.
U2A U26C gave a yeast fitness of 0.934.
In the case of U2A G9A C33U G38C A40U A42C, the yeast fitness is reported as at most 0.5.
U2A C60U A65U A70U showed a yeast fitness of at most 0.5.
Variant U2A G23C G58A has a yeast fitness of at most 0.5.
U2A U3G C5U C29G C30G C46G gave a yeast fitness of at most 0.5.
U2A C30G A37U U53A C55U A57U showed a yeast fitness of 0.574.
For U2C A15U A20U, the yeast fitness was at most 0.5.
Variant U2A C27G C31U has a yeast fitness of 0.539.
With U2A G23A C29G A45U C60G C61U A69G the yeast fitness was at most 0.5.
In the case of U2A U7A U32A, the yeast fitness is reported as at most 0.5.
U2C A15C U19C C22G C34U G39C C62U A65C gave a yeast fitness of at most 0.5.
For U2A G6A C33G C34G C61A, the yeast fitness was at most 0.5.
U2A G6A C11G U28G C34G G44C C61G gave a yeast fitness of at most 0.5.
U2A U32A G67A gave a yeast fitness of at most 0.5.
Variant U2A C61U G67C has a yeast fitness of at most 0.5.
In the case of U2A U8C C30G U59A U64A, the yeast fitness is reported as 0.569.
For U2A U16A, the yeast fitness was 0.989.
With U2A U16C the yeast fitness was 0.88.
Variant U2A G6A C27G A42U A43U has a yeast fitness of at most 0.5.
In the case of U2A C27G A37C C55U C62G C66G, the yeast fitness is reported as at most 0.5.
For U2A G9C, the yeast fitness was 0.716.
U2A U35C showed a yeast fitness of 0.875.
With U2A G6C U16C C24U the yeast fitness was 0.523.
In the case of U2A G12U C55U, the yeast fitness is reported as at most 0.5.
With U2C A20U A45G the yeast fitness was at most 0.5.
U2A G25C G38C C61U A70G showed a yeast fitness of at most 0.5.
U2A C24A A36G A45G showed a yeast fitness of at most 0.5.
In the case of U2A U13G A14G U28A A36U A45U A57G, the yeast fitness is reported as at most 0.5.
In the case of U2A U16G C27G C49G G67U, the yeast fitness is reported as at most 0.5.
U2A G44C C46A G56C showed a yeast fitness of at most 0.5.
With U2A U16C C30A A69C the yeast fitness was 0.544.
U2C A15C C55G A57C C66A showed a yeast fitness of at most 0.5.
U2A C60A showed a yeast fitness of 0.645.
U2C A14G C29A C46G showed a yeast fitness of at most 0.5.
U2A G9A U19C showed a yeast fitness of 1.03.
For U2A C30G G58C C66G, the yeast fitness was at most 0.5.
Variant U2A C34G A40C C46G has a yeast fitness of 0.516.
Variant U2C A14C C46A has a yeast fitness of at most 0.5.
With U2A U13A A14C C33U G52C the yeast fitness was at most 0.5.
U2A U7C G25A A36U gave a yeast fitness of at most 0.5.
Variant U2A G9U A20G has a yeast fitness of at most 0.5.
U2A G39A U47A C49U U54A showed a yeast fitness of at most 0.5.
In the case of U2A C46G C49U, the yeast fitness is reported as 0.686.
In the case of U2A G12C G23C, the yeast fitness is reported as at most 0.5.
For U2A U3G U32A C60A, the yeast fitness was at most 0.5.
For U2A G25A, the yeast fitness was 0.828.
With U2A G6C U7C A43C C46U G63C C66U the yeast fitness was at most 0.5.
In the case of U2A U13C U19G C22U C31U A40U G67A, the yeast fitness is reported as at most 0.5.
For U2A U3C G6A G39A, the yeast fitness was at most 0.5.
Work on U2A C31G A65U G67C yielded a yeast fitness of at most 0.5.
